Assay results: ChEMBL document CHEMBL4834402, “Discovery of TAK-981, a First-in-Class Inhibitor of SUMO-Activating Enzyme for the Treatment of Cancer” (J Med Chem, 2021)

Assays:
SUMO-activating enzyme [1] = target: T1, SUMO-activating enzyme (Homo sapiens, UniProt Q9UBT2); test: Inhibition of SAE in human HCT116 cells assessed as reduction in redistribution of SUMO2/3 proteins from nucleus to cytosol incubated for 4 hrs by immunofluorescence assay; format: cell-based, HCT-116
Summary of the method: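 HCT-116 cells exposed to compound across a concentration range for 4 h, then stained with anti-SUMO2/3 monoclonal antibody. Automated imaging scored the nuclear (inner) to cytoplasmic (outer) SUMO2/3 ratio. IC50 taken from the dose response.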

SUMO-activating enzyme [2] = target: T1, SUMO-activating enzyme; test: Inhibition of recombinant SAE (unknown origin) assessed as reduction in transfer of SUMO1 to UBC9 using SUMO1 as a substrate in presence of ATP at Km concentration by HTRF assay; format: protein-complex assay
Summary of the method: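 HTRF transthiolation assay measuring transfer of SUMO1 to UBC9, the E2 for SAE.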

NEDD8 activating enzyme = target: T2, NEDD8 activating enzyme (Homo sapiens, UniProt Q8TBC4); test: Inhibition of recombinant NAE (unknown origin) in presence of ATP at Km concentration by HTRF assay; format: protein-complex assay
T2 sequence (Q8TBC4 whole entry): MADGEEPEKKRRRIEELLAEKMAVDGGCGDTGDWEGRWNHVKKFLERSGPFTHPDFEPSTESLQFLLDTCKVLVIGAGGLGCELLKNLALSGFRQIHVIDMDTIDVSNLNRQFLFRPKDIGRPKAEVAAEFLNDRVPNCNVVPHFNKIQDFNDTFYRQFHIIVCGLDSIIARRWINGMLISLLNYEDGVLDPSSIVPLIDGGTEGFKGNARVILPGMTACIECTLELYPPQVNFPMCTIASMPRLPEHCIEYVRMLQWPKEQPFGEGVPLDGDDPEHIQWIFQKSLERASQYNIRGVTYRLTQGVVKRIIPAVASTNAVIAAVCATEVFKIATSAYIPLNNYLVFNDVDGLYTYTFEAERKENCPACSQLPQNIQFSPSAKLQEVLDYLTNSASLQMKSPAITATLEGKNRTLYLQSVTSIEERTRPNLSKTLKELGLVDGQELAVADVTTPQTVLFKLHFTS
T2 sequence (Q13564 whole entry): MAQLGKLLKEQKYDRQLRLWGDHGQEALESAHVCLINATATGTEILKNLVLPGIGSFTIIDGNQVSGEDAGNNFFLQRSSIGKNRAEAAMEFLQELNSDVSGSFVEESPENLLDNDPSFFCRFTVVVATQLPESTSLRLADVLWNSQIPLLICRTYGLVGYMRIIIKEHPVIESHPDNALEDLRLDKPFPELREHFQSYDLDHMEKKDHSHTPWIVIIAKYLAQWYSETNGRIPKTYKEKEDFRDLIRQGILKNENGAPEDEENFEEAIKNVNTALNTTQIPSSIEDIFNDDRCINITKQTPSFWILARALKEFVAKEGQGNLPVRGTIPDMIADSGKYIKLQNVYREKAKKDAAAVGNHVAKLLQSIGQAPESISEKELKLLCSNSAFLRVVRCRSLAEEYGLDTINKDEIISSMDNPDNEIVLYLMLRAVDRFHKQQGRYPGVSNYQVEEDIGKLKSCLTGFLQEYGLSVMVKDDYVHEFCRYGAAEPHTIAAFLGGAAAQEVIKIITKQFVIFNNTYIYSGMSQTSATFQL

[3] = Inhibition of recombinant UAE (unknown origin) in presence of ATP at Km concentration by HTRF assay; design: species or system Homo sapiens
SUMO-activating enzyme [4] = target: T1, SUMO-activating enzyme; test: Inhibition of SAE in human HCT116 cells assessed as redistribution of SUMO2/3 proteins from nucleus to cytosol preincubated for 2 hrs followed by compound washout and measured after 8 hrs by immunofluorescence assay; format: cell-based, HCT-116
Summary of the method: (§1)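 Washout format of the SUMO2/3 immunofluorescence assay in HCT116 cells. Cells were exposed to a range of concentrations for 2 h, then washed free of compound.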

SUMO-activating enzyme [5] = target: T1, SUMO-activating enzyme; test: Inhibition of SAE in human HCT116 cells assessed as redistribution of SUMO2/3 proteins from nucleus to cytosol preincubated for 2 hrs followed by compound washout and measured immediately by immunofluorescence assay; format: cell-based, HCT-116; summary of the method: as §1

T1 sequence (Q9UBE0 whole entry): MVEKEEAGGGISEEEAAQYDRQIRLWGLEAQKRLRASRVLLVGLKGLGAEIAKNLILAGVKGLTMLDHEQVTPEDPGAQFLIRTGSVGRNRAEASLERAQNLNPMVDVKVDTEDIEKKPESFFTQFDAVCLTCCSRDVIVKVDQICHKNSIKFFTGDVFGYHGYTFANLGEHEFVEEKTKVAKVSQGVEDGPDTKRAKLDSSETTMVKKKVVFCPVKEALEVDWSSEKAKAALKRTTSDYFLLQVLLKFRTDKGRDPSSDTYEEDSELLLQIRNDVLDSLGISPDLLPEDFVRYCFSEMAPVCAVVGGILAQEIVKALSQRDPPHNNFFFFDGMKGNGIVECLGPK
T1 sequence (Q9UBT2 whole entry): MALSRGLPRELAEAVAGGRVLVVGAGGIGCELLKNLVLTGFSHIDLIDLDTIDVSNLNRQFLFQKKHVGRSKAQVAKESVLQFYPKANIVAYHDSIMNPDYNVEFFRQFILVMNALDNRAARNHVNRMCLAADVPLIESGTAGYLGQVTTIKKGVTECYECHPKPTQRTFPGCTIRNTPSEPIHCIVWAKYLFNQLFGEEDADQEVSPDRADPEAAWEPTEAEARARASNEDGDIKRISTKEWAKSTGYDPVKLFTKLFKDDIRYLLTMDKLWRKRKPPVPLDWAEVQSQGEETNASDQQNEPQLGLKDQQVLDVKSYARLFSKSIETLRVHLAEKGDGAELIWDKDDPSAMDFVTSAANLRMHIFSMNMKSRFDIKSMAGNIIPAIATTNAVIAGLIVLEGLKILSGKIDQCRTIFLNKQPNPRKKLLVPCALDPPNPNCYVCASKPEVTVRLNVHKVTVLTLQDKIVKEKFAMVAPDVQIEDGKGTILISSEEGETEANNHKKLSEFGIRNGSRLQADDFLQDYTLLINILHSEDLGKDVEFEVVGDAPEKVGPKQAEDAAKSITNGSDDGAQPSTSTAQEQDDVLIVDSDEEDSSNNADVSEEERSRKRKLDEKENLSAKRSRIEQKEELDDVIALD

Row | SMILES | IC50 (SUMO-activating enzyme [1]) [µM] | IC50 (SUMO-activating enzyme [2]) [µM] | IC50 (NEDD8 activating enzyme) [µM] | IC50 [3] [µM] | IC50 (SUMO-activating enzyme [4]) [µM] | IC50 (SUMO-activating enzyme [5]) [µM]
1 | Cc1sc(C(=O)c2cncnc2N[C@@H]2C[C@H](COS(N)(=O)=O)[C@@H](O)C2)cc1C1OCCc2ccc(Cl)cc21 (stereo in doubt; 47) | 3.88 | 0.011 | 0.087 |  |  | 
2 | Cc1sc(C(=O)c2cncnc2N[C@@H]2C[C@H](COS(N)(=O)=O)[C@@H](O)C2)cc1[C@H]1NCCc2ccc(Cl)cc21 | 0.399 | 0.03 | 0.554 | > 1 |  | 
3 | NS(=O)(=O)OC[C@H]1C[C@@H](Nc2ncncc2C(=O)c2cc(Cc3cccc(Cl)c3)cs2)C[C@@H]1O |  |  | 0.064 | > 1 |  | 
4 | Cc1cccc(Cn2ccc(C(=O)c3cncnc3N[C@@H]3C[C@H](COS(N)(=O)=O)[C@@H](O)C3)n2)c1 | 0.029 | 0.0017 | 0.308 | > 1 |  | 
5 | NS(=O)(=O)OC[C@H]1C[C@@H](Nc2ncncc2C(=O)c2ccn(Cc3ccccc3)n2)[C@@H](F)[C@@H]1O | 0.26 | 0.0023 | 0.688 | 0.492 |  | 
6 | NS(=O)(=O)OC[C@H]1C[C@@H](Nc2ncncc2C(=O)c2cc(C3NCc4ccc(Cl)cc43)cs2)C[C@@H]1O (stereo partly drawn) | 0.312 | 0.0016 | > 1 | > 1 |  | 
7 | Cc1sc(C(=O)c2cncnc2N[C@@H]2C[C@H](COS(N)(=O)=O)[C@@H](O)C2)cc1C1OCCc2cccnc21 (stereo partly drawn) |  | 0.0002 | 0.507 | > 1 | 0.064 | 0.019
8 | NS(=O)(=O)OC[C@H]1C[C@@H](Nc2ncncc2C(=O)c2ccn(Cc3cccc(Br)c3)c2)C[C@@H]1O | 0.014 | 0.0006 | 0.01 | > 1 |  | 
9 | CN1CCc2ccc(Cl)cc2C1c1csc(C(=O)c2cncnc2N[C@@H]2C[C@H](COS(N)(=O)=O)[C@@H](O)C2)c1 (stereo partly drawn) | 0.638 | 0.0025 | > 1 | > 1 |  | 
10 | NS(=O)(=O)OC[C@H]1C[C@@H](Nc2ncncc2C(=O)c2ccn(-c3ccccc3)n2)C[C@@H]1O | > 1 | 0.067 | 0.032 | 0.468 |  | 
11 | NS(=O)(=O)OC[C@H]1C[C@@H](Nc2ncncc2C(=O)c2ccn(Cc3cccc(F)c3)n2)C[C@@H]1O | 0.515 | 0.0029 | 0.357 | > 1 |  | 
12 | NS(=O)(=O)OC[C@H]1C[C@@H](Nc2ncncc2C(=O)c2ccn(Cc3cccc(Br)n3)n2)C[C@@H]1O | 0.049 | 0.0007 | 0.581 | > 1 |  | 
13 | NS(=O)(=O)OC[C@H]1C[C@@H](Nc2ncncc2C(=O)c2ccn(Cc3cccc(Cl)c3)n2)C[C@@H]1O | 0.02 | 0.0007 | 0.242 | > 1 |  | 
14 | NS(=O)(=O)OC[C@H]1C[C@@H](Nc2ncncc2C(=O)c2ccc(Cc3cccc(Br)c3)o2)C[C@@H]1O |  |  | 0.267 | > 1 |  | 
15 | NS(=O)(=O)OC[C@H]1C[C@@H](Nc2ncncc2C(=O)c2ccn(Cc3ccccc3)c2)C[C@@H]1O | 0.03 | 0.0017 | 0.023 | > 1 |  | 
16 | NS(=O)(=O)OC[C@H]1C[C@@H](Nc2ncncc2C(=O)c2ccn(Cc3ccccc3Cl)n2)C[C@@H]1O | 0.332 | 0.0032 | 0.215 | > 1 |  | 
17 | NS(=O)(=O)OC[C@H]1C[C@@H](Nc2ncncc2C(=O)c2ccn(Cc3cccc(Cl)n3)n2)C[C@@H]1O | 0.066 | 0.001 | 0.478 | > 1 |  | 
18 | NS(=O)(=O)OC[C@H]1C[C@@H](Nc2ncncc2C(=O)c2ccn(CC3CCCCC3)n2)C[C@@H]1O | 1.61 | 0.0082 | 0.276 | > 1 |  | 
